Compound activity from PubChem.
STEP block: STEP phosphatase inhibitors, primary screen, biochemical, fluorescence intensity, uHTS. 0.25% of 360,000 active. AID 588621, 2011. inhibition, % at 20 µM. recombinant STEP, OMFP fluorogenic substrate;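 active = inhibition at 20 µM, scaled per plate between control wells, above about 37%, limit read from the data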
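System: STEP phosphatase, cell-free reaction; Buffer or medium: Bis-Tris pH 6.0 buffer with DTT, detergent; Incubation: 20 min at room temperature, dark; Measured by: fluorescence, 480/540 nm.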
GRK2 aptamer HTS: compounds blocking aptamer binding on GRK2 – biochemical, human GRK2, bead flow cytometry, HTS, primary screen; Beta-adrenergic receptor kinase 1 (Homo sapiens), P25098; FAM-aptamer displacement from GRK2; inhibition of aptamer binding, % at 10 µM; 0.59% of 330,000 active; AID 488847, 2010;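 active = inhibition of aptamer binding above 40%, roughly 3 SD of noise, on plates passing a quality check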;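 note: median bead fluorescence of bound FAM aptamer so fluorescent compounds give negative values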
Scp-1 inhibitor: Scp-1 phosphatase inhibitors, primary screen, biochemical, colorimetric, uHTS; 0.88% of 340,000 active; Recombinant Scp1, phosphopeptide, malachite green phosphate absorbance; inhibition, % at 20 µM;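 active = inhibition above about 50% at 20 µM, limit read from the data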
Target sequence (Q9GZU7 76-261 limits assumed): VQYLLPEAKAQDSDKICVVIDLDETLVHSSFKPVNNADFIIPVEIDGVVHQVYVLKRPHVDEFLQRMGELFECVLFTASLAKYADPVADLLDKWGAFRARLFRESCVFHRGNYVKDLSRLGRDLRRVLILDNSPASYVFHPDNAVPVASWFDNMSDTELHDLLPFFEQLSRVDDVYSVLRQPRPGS
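assay system = SCP-1 phosphatase catalytic domain, residues 76-261 | buffer or medium = 50 mM Tris acetate pH 5.5, 0.005% Tween-20, 10 mM MgCl2 | incubation = enzyme reaction 45 min at room temperature, colour 5 min, stabilisation 30 min | signal = Phosphate-binding colour reagent, absorbance read at 630 nm | measure = % inhibition at 20 µM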
SUMO1 PPI mod: modulators of SUMO1 protein-protein interactions, primary screen, biochemical, uHTS. SUMO1 binding to a labelled peptide, TR-FRET, 1 h. Small ubiquitin-related modifier 1 (Homo sapiens), P63165. inhibition, % at 20 µM. 0.33% of 360,000 active; in the data active = inhibition above about 37%
Target sequence (P63165 whole entry, looked up): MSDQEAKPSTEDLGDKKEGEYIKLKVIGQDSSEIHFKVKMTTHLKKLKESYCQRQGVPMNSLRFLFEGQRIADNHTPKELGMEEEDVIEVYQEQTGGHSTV
DNMT1 block: human DNMT1 methyltransferase inhibitors, primary screen, biochemical, molecular beacon, fluorescence, HinP1I cleavage, uHTS | inhibition (reported as % activation of signal), % at 10 µM | 0.83% of 360,000 active | AID 588458, 2011; in the data active = inhibition above about 50%
LMPTP block: LMPTP phosphatase inhibitors, primary screen, biochemical, fluorescence intensity, uHTS | Low molecular weight phosphotyrosine protein phosphatase (Homo sapiens), P24666 | recombinant LMPTP-A, OMFP fluorogenic substrate | inhibition, % at 20 µM | 0.22% of 360,000 active | AID 651560, 2012;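 active = compounds that cut the enzyme signal by at least half of the control window in the single-dose screen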
Target sequence (P24666 whole entry, looked up): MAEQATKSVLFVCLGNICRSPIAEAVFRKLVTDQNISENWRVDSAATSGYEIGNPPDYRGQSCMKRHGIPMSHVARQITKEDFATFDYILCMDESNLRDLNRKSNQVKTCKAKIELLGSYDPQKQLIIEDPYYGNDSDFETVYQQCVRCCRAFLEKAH
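Assay system: LMPTP-A, protein tyrosine phosphatase of low molecular weight / Medium: pH 6.0 Bis-Tris buffer with DTT and Triton X-100 / Schedule: 50 min enzyme reaction at room temperature, protected from light / Measured by: endpoint fluorescence intensity from OMFP dephosphorylation / Read-out basis: % inhibition relative to no-enzyme and uninhibited control wells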
Scp-1 conf: Scp-1 phosphatase inhibitors, retest, confirmation, biochemical, colorimetric, single concentration | shares compounds with Scp-1 inhibitor | recombinant SCP-1 catalytic domain, phosphate release, malachite green absorbance | inhibition, % at 20 µM | 61% of 2,500 active
Scp-1 MG ctr: colorimetric readout interference by compounds, confirmation, artefact control for Scp-1 inhibitor project, biochemical, single concentration | AID 540313, 2011 | Colorimetric interference counterscreen, malachite green absorbance 630 nm | 2,500 tested, under 10 active | shares compounds with Scp-1 inhibitor | apparent inhibition (interference), % at 20 µM;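 note: compounds added after enzyme reaction finished so only phosphate colour detection is probed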
Scp-1 Tm shift: Scp-1 binding by thermal shift, confirmation, orthogonal assay for Scp-1 inhibitor project, biophysical, differential scanning fluorimetry | shares compounds with Scp-1 inhibitor | Recombinant SCP1, Sypro Orange thermal shift Tm | thermal shift relative to vanadate control, % at 40 µM | 25% of 1,500 active;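 active = substances whose mean melting-temperature shift, as a percentage of the reference inhibitor's shift, reaches about 5.3%, limit read from the data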
Of the large screens only hits and unclear results are named; the others gave an inactive call (follow-up assays come after a bar, where shown). Hits are enriched below; roughly 2.2% of the tested compounds scored in any of these assays.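 Rule for the calls, unless noted: active = inhibition of at least 30% at 20 µM; inactive = the rest.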

O=C(NCC(=O)N(Cc1cccs1)C(C(=O)NC1CCCCC1)c1ccncc1)c1ccco1 (stereo not drawn)	Scp-1 inhibitor 52 | Scp-1 conf inactive | Scp-1 MG ctr inactive
Cc1ccc(CNC(=O)c2ccc3c(=O)c(O)c(-c4ccc(C)cc4)[nH]c3c2)cc1	Scp-1 inhibitor 56 | Scp-1 conf 51 | Scp-1 MG ctr inactive | Scp-1 Tm shift inactive
O=C1CCCN1CCCNS(=O)(=O)c1ccc(F)cc1F	none | Scp-1 conf inactive | Scp-1 MG ctr inactive
CC(C)(C)C(=O)N1CCN(c2ncnc3scc(-c4ccccc4)c23)CC1	none
O=C(Oc1ccccc1C(=O)N1CCOCC1)c1ccc(F)cc1	Scp-1 inhibitor 97 | Scp-1 conf inactive | Scp-1 MG ctr inactive
C=CCn1c(COc2cc(C)ccc2C(C)C)nnc1SCC(=O)c1c(N)n(C)c(=O)n(C)c1=O	Scp-1 inhibitor 52 | Scp-1 conf inactive | Scp-1 MG ctr inactive
O=C(O)[C@H](Cc1ccccc1)NC(=O)N1CCOCC1	none
OC(Cc1ccccc1Br)c1ncc(-c2cccc(C(F)(F)F)c2)[nH]1 (stereo not drawn)	none (no result: GRK2 aptamer HTS, Scp-1 inhibitor)
CN(Cc1c(C(=O)N/N=C/c2ccccc2)nnn1-c1nonc1N)c1ccccc1	none
CCCCNc1nc2c(S(=O)(=O)c3ccccc3)nnn2c2ccccc12	none
CCCCCCCCC(c1nc2ccccc2[nH]1)N1CCN=C1c1cc2ccccc2[nH]1 (stereo not drawn)	none (no result: GRK2 aptamer HTS, Scp-1 inhibitor)
O=C(COC(=O)C12CC3CC(CC(C3)C1)C2)Nc1nccs1	none
CC(=O)Nc1ccc(S(=O)(=O)/N=C2/NC(=O)/C(=C\c3ccco3)S2)cc1	Scp-1 inhibitor 52.6, DNMT1 block 50.6 | Scp-1 conf 54.1 | Scp-1 MG ctr inactive | Scp-1 Tm shift 10.3
Cc1cc(C(=O)COC(=O)c2cc(Cl)c(O)c(Cl)c2)c(C)n1C	Scp-1 inhibitor 55, DNMT1 block 55 | Scp-1 conf 36 | Scp-1 MG ctr inactive | Scp-1 Tm shift 9.4
O=C(N/N=C/c1cccnc1)/C(=C\c1cccs1)NC(=O)c1ccccc1	none
CCOc1ccccc1C(=O)N(C)Cc1cc2cc(OC)ccc2[nH]c1=O	Scp-1 inhibitor 50.8 | Scp-1 conf inactive | Scp-1 MG ctr inactive
C=C(C)C(=O)N1CC2(CC(c3cccc(NC(=O)/C=C\C=C/C)c3)=NO2)C[C@H]1C(N)=O (stereo partly drawn)	Scp-1 inhibitor 51.5 | Scp-1 conf 55.0 | Scp-1 MG ctr inactive | Scp-1 Tm shift inactive
COC(=O)c1sc(NC(=O)COc2ccc(OC)cc2)nc1C	none
NC(=O)c1sc2nc3c(c(-c4ccco4)c2c1N)CCCC3	none
